According to ChEMBL document CHEMBL5030525, “Design, synthesis and antitumor activity evaluation of trifluoromethyl-substituted pyrimidine derivatives” (Bioorg Med Chem Lett, 2021):

System: MCF7
Experiment: Antiproliferative activity against human MCF7 cells assessed as inhibition of cell growth measured after 72 hrs by MTT assay
Assay type: functional, cell-based
Settings: MCF7, 72 h
How it was run: (§1)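 Cells in log phase were seeded at 3000–5000 per well and cultured 24 h at 37 °C, then exposed to a range of compound concentrations in fresh medium for 72 h. MTT was added and incubated 4 h at 37 °C, formazan was dissolved in DMSO, and absorbance was read at 490 nm. IC50 was taken from survival rate, as mean ± SD of three independent experiments. Stocks were 10 mM in DMSO.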

Row | Compound | IC50 [µM]
1 | C=CC(=O)Nc1cccc(Nc2cc(C(F)(F)F)nc(SCc3cccc(F)c3)n2)c1 | 23
2 | C=CC(=O)Nc1cccc(Nc2cc(C(F)(F)F)nc(SCc3ccc(Cl)cc3Cl)n2)c1 | 6.25
3 | FC(F)(F)c1ccc(CSc2nc(N3CCN(c4ncccn4)CC3)cc(C(F)(F)F)n2)cc1 | > 50
4 | COc1cc(Nc2cc(C(F)(F)F)nc(SCc3ccc(C(F)(F)F)cc3)n2)cc(OC)c1OC | 10.9
5 | Nc1cccc(Nc2cc(C(F)(F)F)nc(SCc3ccc(C(F)(F)F)cc3)n2)c1 | 13.5
6 | FC(F)(F)c1ccc(CSc2nc(Sc3ncc(-c4ccncc4)s3)cc(C(F)(F)F)n2)cc1 | 10.1
7 | FC(F)(F)c1ccc(CSc2nc(N3CCN(c4ccccn4)CC3)cc(C(F)(F)F)n2)cc1 | > 50
8 | C=CC(=O)Nc1cccc(Nc2cc(C(F)(F)F)nc(SCc3ccccc3Br)n2)c1 | 20.2
9 | FC(F)(F)c1ccc(CSc2nc(SC3=NCCS3)cc(C(F)(F)F)n2)cc1 | 44.9
10 | O=c1[nH]cc(F)c(=O)[nH]1 [FLUOROURACIL] | 8.77
11 | C=CC(=O)Nc1cccc(Nc2cc(C(F)(F)F)nc(SCC3CC3)n2)c1 | 14.2
12 | C=CC(=O)Nc1cccc(Nc2cc(C(F)(F)F)nc(SCc3ccccc3C(F)(F)F)n2)c1 | 17.2
13 | FC(F)(F)c1ccc(CSc2nc(Sc3ccccn3)cc(C(F)(F)F)n2)cc1 | 43.2
14 | Fc1ccc(Nc2cc(C(F)(F)F)nc(SCc3ccc(C(F)(F)F)cc3)n2)cc1Cl | > 50
15 | FC(F)(F)c1ccc(CSc2nc(Nc3ccc(Cl)cc3Cl)cc(C(F)(F)F)n2)cc1 | > 50
16 | C=CC(=O)Nc1cccc(Nc2cc(C(F)(F)F)nc(SCc3ccccc3C)n2)c1 | 33.6
17 | C=CC(=O)Nc1cccc(Nc2cc(C(F)(F)F)nc(SCc3cccc(C(F)(F)F)c3)n2)c1 | 12.4
18 | FC(F)(F)c1ccc(CSc2nc(Sc3nnnn3-c3ccccc3)cc(C(F)(F)F)n2)cc1 | 39.5
19 | CC(C)(C)OC(=O)N1CCN(c2cc(C(F)(F)F)nc(SCc3ccc(C(F)(F)F)cc3)n2)CC1 | > 50
20 | CN1CCN(c2cc(C(F)(F)F)nc(SCc3ccc(C(F)(F)F)cc3)n2)CC1 | 30.2
21 | FC(F)(F)c1ccc(CSc2nc(N3CCOCC3)cc(C(F)(F)F)n2)cc1 | > 50
22 | FC(F)(F)c1ccc(CSc2nc(N3CCN(c4ccccc4)CC3)cc(C(F)(F)F)n2)cc1 | > 50
23 | C=CC(=O)Nc1cccc(Nc2cc(C(F)(F)F)nc(SCc3ccc(C)cc3)n2)c1 | 25.7
24 | C=CC(=O)Nc1cccc(Nc2cc(C(F)(F)F)nc(SCC3CCOCC3)n2)c1 | 17.7
25 | Cc1ccc(Nc2cc(C(F)(F)F)nc(SCc3ccc(C(F)(F)F)cc3)n2)cc1 | > 50

System: PC-3
Experiment: Antiproliferative activity against human PC-3 cells assessed as inhibition of cell growth measured after 72 hrs by MTT assay
Assay type: functional, cell-based
Settings: PC-3, 72 h
How it was run: as §1

Row | Compound | IC50 [µM]
26 | C=CC(=O)Nc1cccc(Nc2cc(C(F)(F)F)nc(SCc3cccc(F)c3)n2)c1 | 8.57
27 | C=CC(=O)Nc1cccc(Nc2cc(C(F)(F)F)nc(SCc3ccc(Cl)cc3Cl)n2)c1 | 6.66
28 | FC(F)(F)c1ccc(CSc2nc(N3CCN(c4ncccn4)CC3)cc(C(F)(F)F)n2)cc1 | > 50
29 | COc1cc(Nc2cc(C(F)(F)F)nc(SCc3ccc(C(F)(F)F)cc3)n2)cc(OC)c1OC | 19.5
30 | Nc1cccc(Nc2cc(C(F)(F)F)nc(SCc3ccc(C(F)(F)F)cc3)n2)c1 | 23.2
31 | FC(F)(F)c1ccc(CSc2nc(Sc3ncc(-c4ccncc4)s3)cc(C(F)(F)F)n2)cc1 | 7.35
32 | FC(F)(F)c1ccc(CSc2nc(N3CCN(c4ccccn4)CC3)cc(C(F)(F)F)n2)cc1 | > 50
33 | C=CC(=O)Nc1cccc(Nc2cc(C(F)(F)F)nc(SCc3ccccc3Br)n2)c1 | 8.17
34 | FC(F)(F)c1ccc(CSc2nc(SC3=NCCS3)cc(C(F)(F)F)n2)cc1 | 40.6
35 | O=c1[nH]cc(F)c(=O)[nH]1 [FLUOROURACIL] | 6.23
36 | C=CC(=O)Nc1cccc(Nc2cc(C(F)(F)F)nc(SCC3CC3)n2)c1 | 12.6
37 | C=CC(=O)Nc1cccc(Nc2cc(C(F)(F)F)nc(SCc3ccccc3C(F)(F)F)n2)c1 | 7.96
38 | FC(F)(F)c1ccc(CSc2nc(Sc3ccccn3)cc(C(F)(F)F)n2)cc1 | 25.2
39 | Fc1ccc(Nc2cc(C(F)(F)F)nc(SCc3ccc(C(F)(F)F)cc3)n2)cc1Cl | 35
40 | FC(F)(F)c1ccc(CSc2nc(Nc3ccc(Cl)cc3Cl)cc(C(F)(F)F)n2)cc1 | 29.6
41 | C=CC(=O)Nc1cccc(Nc2cc(C(F)(F)F)nc(SCc3ccccc3C)n2)c1 | 15.1
42 | C=CC(=O)Nc1cccc(Nc2cc(C(F)(F)F)nc(SCc3cccc(C(F)(F)F)c3)n2)c1 | 5.92
43 | FC(F)(F)c1ccc(CSc2nc(Sc3nnnn3-c3ccccc3)cc(C(F)(F)F)n2)cc1 | 45.3
44 | CC(C)(C)OC(=O)N1CCN(c2cc(C(F)(F)F)nc(SCc3ccc(C(F)(F)F)cc3)n2)CC1 | 40.6
45 | CN1CCN(c2cc(C(F)(F)F)nc(SCc3ccc(C(F)(F)F)cc3)n2)CC1 | 34.7
46 | FC(F)(F)c1ccc(CSc2nc(N3CCOCC3)cc(C(F)(F)F)n2)cc1 | 40.8
47 | FC(F)(F)c1ccc(CSc2nc(N3CCN(c4ccccc4)CC3)cc(C(F)(F)F)n2)cc1 | 42.7
48 | C=CC(=O)Nc1cccc(Nc2cc(C(F)(F)F)nc(SCc3ccc(C)cc3)n2)c1 | 17.8
49 | C=CC(=O)Nc1cccc(Nc2cc(C(F)(F)F)nc(SCC3CCOCC3)n2)c1 | 8.96
50 | Cc1ccc(Nc2cc(C(F)(F)F)nc(SCc3ccc(C(F)(F)F)cc3)n2)cc1 | 16.5

System: GES1
Experiment: Cytotoxicity against human GES1 cells assessed as reduction in cell viability measured after 72 hrs by MTT assay
Assay type: cell-based
Settings: GES1, 72 h
How it was run: as §1

Row | Compound | IC50 [µM]
51 | O=c1[nH]cc(F)c(=O)[nH]1 [FLUOROURACIL] | 19.3

System: MGC-803
Experiment: Antiproliferative activity against human MGC-803 cells assessed as inhibition of cell growth measured after 72 hrs by MTT assay
Assay type: functional, cell-based
Settings: MGC-803, 72 h
How it was run: as §1

Row | Compound | IC50 [µM]
52 | C=CC(=O)Nc1cccc(Nc2cc(C(F)(F)F)nc(SCc3cccc(F)c3)n2)c1 | 7.14
53 | C=CC(=O)Nc1cccc(Nc2cc(C(F)(F)F)nc(SCc3ccc(Cl)cc3Cl)n2)c1 | 18.6
54 | FC(F)(F)c1ccc(CSc2nc(N3CCN(c4ncccn4)CC3)cc(C(F)(F)F)n2)cc1 | 35.2
55 | COc1cc(Nc2cc(C(F)(F)F)nc(SCc3ccc(C(F)(F)F)cc3)n2)cc(OC)c1OC | 15.5
56 | Nc1cccc(Nc2cc(C(F)(F)F)nc(SCc3ccc(C(F)(F)F)cc3)n2)c1 | 8.97
57 | FC(F)(F)c1ccc(CSc2nc(Sc3ncc(-c4ccncc4)s3)cc(C(F)(F)F)n2)cc1 | 5.77
58 | FC(F)(F)c1ccc(CSc2nc(N3CCN(c4ccccn4)CC3)cc(C(F)(F)F)n2)cc1 | 23.5
59 | C=CC(=O)Nc1cccc(Nc2cc(C(F)(F)F)nc(SCc3ccccc3Br)n2)c1 | 30.9
60 | FC(F)(F)c1ccc(CSc2nc(SC3=NCCS3)cc(C(F)(F)F)n2)cc1 | 24.5
61 | O=c1[nH]cc(F)c(=O)[nH]1 [FLUOROURACIL] | 9.05
62 | C=CC(=O)Nc1cccc(Nc2cc(C(F)(F)F)nc(SCC3CC3)n2)c1 | 38.7
63 | C=CC(=O)Nc1cccc(Nc2cc(C(F)(F)F)nc(SCc3ccccc3C(F)(F)F)n2)c1 | 26.6
64 | FC(F)(F)c1ccc(CSc2nc(Sc3ccccn3)cc(C(F)(F)F)n2)cc1 | > 50
65 | Fc1ccc(Nc2cc(C(F)(F)F)nc(SCc3ccc(C(F)(F)F)cc3)n2)cc1Cl | 41.4
66 | FC(F)(F)c1ccc(CSc2nc(Nc3ccc(Cl)cc3Cl)cc(C(F)(F)F)n2)cc1 | 35.5
67 | C=CC(=O)Nc1cccc(Nc2cc(C(F)(F)F)nc(SCc3ccccc3C)n2)c1 | 18.2
68 | C=CC(=O)Nc1cccc(Nc2cc(C(F)(F)F)nc(SCc3cccc(C(F)(F)F)c3)n2)c1 | 18.7
69 | FC(F)(F)c1ccc(CSc2nc(Sc3nnnn3-c3ccccc3)cc(C(F)(F)F)n2)cc1 | 12.4
70 | CC(C)(C)OC(=O)N1CCN(c2cc(C(F)(F)F)nc(SCc3ccc(C(F)(F)F)cc3)n2)CC1 | 22.2
71 | CN1CCN(c2cc(C(F)(F)F)nc(SCc3ccc(C(F)(F)F)cc3)n2)CC1 | 15.8
72 | FC(F)(F)c1ccc(CSc2nc(N3CCOCC3)cc(C(F)(F)F)n2)cc1 | > 50
73 | FC(F)(F)c1ccc(CSc2nc(N3CCN(c4ccccc4)CC3)cc(C(F)(F)F)n2)cc1 | 35.2
74 | C=CC(=O)Nc1cccc(Nc2cc(C(F)(F)F)nc(SCc3ccc(C)cc3)n2)c1 | 18.5
75 | C=CC(=O)Nc1cccc(Nc2cc(C(F)(F)F)nc(SCC3CCOCC3)n2)c1 | 28.3
76 | Cc1ccc(Nc2cc(C(F)(F)F)nc(SCc3ccc(C(F)(F)F)cc3)n2)cc1 | 32.3

System: not listed separately
Experiment: Selectivity index, ratio of IC50 for cytotoxicity against human GES1 cells to IC50 for antiproliferative activity against human NCI-H1975 cells
Assay type: toxicity, cell-based
Settings: GES1 cells versus NCI-H1975 cells, read-out: Ratio IC50
How it was run: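 Ratio of GES-1 IC50 to H1975 IC50. Both came from the 72 h MTT assay, with IC50 as the mean ± SD of three separate experiments.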

Row | Compound | selectivity ratio
77 | O=c1[nH]cc(F)c(=O)[nH]1 [FLUOROURACIL] | 2.06

System: NCI-H1975
Experiment: Antiproliferative activity against human NCI-H1975 cells assessed as inhibition of cell growth measured after 72 hrs by MTT assay
Assay type: functional, cell-based
Settings: NCI-H1975, 72 h
How it was run: as §1

Row | Compound | IC50 [µM]
78 | C=CC(=O)Nc1cccc(Nc2cc(C(F)(F)F)nc(SCc3cccc(F)c3)n2)c1 | 13.7
79 | C=CC(=O)Nc1cccc(Nc2cc(C(F)(F)F)nc(SCc3ccc(Cl)cc3Cl)n2)c1 | 15.3
80 | FC(F)(F)c1ccc(CSc2nc(N3CCN(c4ncccn4)CC3)cc(C(F)(F)F)n2)cc1 | 18.3
81 | COc1cc(Nc2cc(C(F)(F)F)nc(SCc3ccc(C(F)(F)F)cc3)n2)cc(OC)c1OC | 9.92
82 | Nc1cccc(Nc2cc(C(F)(F)F)nc(SCc3ccc(C(F)(F)F)cc3)n2)c1 | 23.6
83 | FC(F)(F)c1ccc(CSc2nc(Sc3ncc(-c4ccncc4)s3)cc(C(F)(F)F)n2)cc1 | 16.7
84 | FC(F)(F)c1ccc(CSc2nc(N3CCN(c4ccccn4)CC3)cc(C(F)(F)F)n2)cc1 | 17.4
85 | C=CC(=O)Nc1cccc(Nc2cc(C(F)(F)F)nc(SCc3ccccc3Br)n2)c1 | 9.62
86 | FC(F)(F)c1ccc(CSc2nc(SC3=NCCS3)cc(C(F)(F)F)n2)cc1 | 24.2
87 | O=c1[nH]cc(F)c(=O)[nH]1 [FLUOROURACIL] | 9.37
88 | C=CC(=O)Nc1cccc(Nc2cc(C(F)(F)F)nc(SCC3CC3)n2)c1 | 19.2
89 | C=CC(=O)Nc1cccc(Nc2cc(C(F)(F)F)nc(SCc3ccccc3C(F)(F)F)n2)c1 | 6.55
90 | FC(F)(F)c1ccc(CSc2nc(Sc3ccccn3)cc(C(F)(F)F)n2)cc1 | 23.9
91 | Fc1ccc(Nc2cc(C(F)(F)F)nc(SCc3ccc(C(F)(F)F)cc3)n2)cc1Cl | 22.1
92 | FC(F)(F)c1ccc(CSc2nc(Nc3ccc(Cl)cc3Cl)cc(C(F)(F)F)n2)cc1 | 33.5
93 | C=CC(=O)Nc1cccc(Nc2cc(C(F)(F)F)nc(SCc3ccccc3C)n2)c1 | 14.6
94 | C=CC(=O)Nc1cccc(Nc2cc(C(F)(F)F)nc(SCc3cccc(C(F)(F)F)c3)n2)c1 | 5.07
95 | FC(F)(F)c1ccc(CSc2nc(Sc3nnnn3-c3ccccc3)cc(C(F)(F)F)n2)cc1 | 24.3
96 | CC(C)(C)OC(=O)N1CCN(c2cc(C(F)(F)F)nc(SCc3ccc(C(F)(F)F)cc3)n2)CC1 | > 50
97 | CN1CCN(c2cc(C(F)(F)F)nc(SCc3ccc(C(F)(F)F)cc3)n2)CC1 | 23.9
98 | FC(F)(F)c1ccc(CSc2nc(N3CCOCC3)cc(C(F)(F)F)n2)cc1 | > 50
99 | FC(F)(F)c1ccc(CSc2nc(N3CCN(c4ccccc4)CC3)cc(C(F)(F)F)n2)cc1 | > 50
100 | C=CC(=O)Nc1cccc(Nc2cc(C(F)(F)F)nc(SCc3ccc(C)cc3)n2)c1 | 15
101 | C=CC(=O)Nc1cccc(Nc2cc(C(F)(F)F)nc(SCC3CCOCC3)n2)c1 | 16.3
102 | Cc1ccc(Nc2cc(C(F)(F)F)nc(SCc3ccc(C(F)(F)F)cc3)n2)cc1 | 20.6
